Insulin prom act = TRM-6 insulin promoter activation; activation, % at 2 µM; hit rate 0.81% among 130,000; TRM-6 cells (human fetal islet line), insulin promoter eGFP reporter, imaging; plate-scaled: unstimulated 0, stimulated control 100;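 active means activation at 2 µM above a set limit, confirmed on inspection of the cell images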;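 further: share of cells whose green reporter signal exceeds an intensity cutoff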
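Assay system: TRM-6 human fetal islet cells, insulin promoter–eGFP reporter; Also added: 0.75 µM tamoxifen as reporter inducer; Schedule: 15 h tamoxifen pre-treatment, 48 h compound treatment at 37 °C; Signal: fixed-cell fluorescence microscopy, eGFP plus Hoechst; Read-out: percent activation from GFP-positive cell fraction; Control set: stimulated and unstimulated wells.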
The depositor's hits bear a star; [ ] = another dose, or the depositor's remark. The full list was thinned out, with hits kept by preference.

SMILES	Insulin prom act
Cc1noc(NS(=O)(=O)c2ccc(NC(=O)CCN3C(=O)c4ccccc4C3=O)cc2)c1C	6
COc1ccc(OCc2nnc(SCC(N)=O)n2-c2ccccc2OC)cc1	160*
c1ccc2nc3c(nc2c1)[nH]c1ccccc13	300*
CCOC(=O)Nc1sc(C)c(C)c1C(=O)OCC	0
O=C(Nc1ccccc1)/C(=C\c1cccs1)NC(=O)c1ccccc1	-7
COC(=O)c1ccc(CN2CCN(CC=C(C)C)C(CCO)C2)cc1 (stereo unspecified)	-7
CC(C)(C)C(=O)NC(=S)NNC(=O)C(c1ccccc1)c1ccccc1	0
CN(CCO)c1c2c(nc3cc(-c4cccc(F)c4)nn13)CCCC2	95*
CC1CC(C)CN(S(=O)(=O)c2cccc(C(=O)OCCN3CCCC3=O)c2)C1 (stereo unspecified)	3
O=C(c1cc(-c2ccccc2)on1)N1CCN(Cc2ccc3c(c2)OCO3)CC1	-5
O=C(Nc1cc2c(oc1=O)CCCC2=O)c1cccc(Cl)c1	-7
O=C1Nc2ccccc2/C1=N\c1sc2c(c1C(=O)Nc1ccccc1)CCCC2	119
COc1ccc(NS(=O)(=O)c2ccc3oc(SC4CCOC4=O)nc3c2)cc1 (stereo unspecified)	-4
C=CCn1c(SCC(=O)Nc2ccc(C(=O)OC(C)C)cc2)nnc1-c1cccs1	0
Cc1ccc2cc(CN(Cc3ccco3)C(=O)NCc3ccccc3)c(=O)[nH]c2c1C	160*
Brc1cccc(C2CC(c3ccccc3)n3nnnc3N2)c1 (stereo unspecified)	-7
N#CC1=C(N)OC2=C(C(=O)CCC2)C1CCc1ccccc1 (stereo unspecified)	3
CCC(CC)c1nnc(NC(=O)CS(=O)(=O)Cc2ccccc2)s1	-43
COc1cc(C(=O)NCc2nnc(SCC(=O)Nc3nccs3)o2)cc(OC)c1OC	144
Nc1c(C(=O)Nc2ccccc2)sc2nc(-c3ccco3)ccc12	-80
Clc1cccc(/C=N/Nc2nnc(Cl)c3ccccc23)c1	9
O=C(O)c1cn(-c2ccccc2)c(=O)c2ccccc12	-70
CSc1ccccc1NC(=O)CN(c1cccc(C)c1)S(C)(=O)=O	3
O=C(O)CC(c1ccccc1)c1ccccc1	0
CCCOC(=O)c1c(NC(=O)C2CCCO2)sc(C(=O)OC)c1C (stereo unspecified)	567*
SMILES	Insulin prom act
O=C(CSc1nc2ccccc2o1)N/N=C/c1ccccc1	3
CC(=O)N1CCN(c2ncnc3sc(-c4ccccc4)cc23)CC1	4
CN(C)CCCNC(=O)C(=O)NCC1CCCO1 (stereo unspecified)	294*
O=C(Cc1ccc(F)cc1)NCC1CCCO1 (stereo unspecified)	7
CCOC(=O)c1oc2ccc(CNC(C)(C)C)c(Cl)c2c1C	431*
COc1ccc(C2CCN(CC(=O)N(C)C)CC2O)cc1 (stereo unspecified)	0
Cc1ccccc1N1C(=O)CN(Cc2sccc2C)C1=S	84*
CSc1ccccc1-n1nnnc1SCC(=O)NCc1cccs1	-100
O=C(Cc1cccs1)Nc1ccc(S(=O)(=O)N2CCCCC2)cc1	6
Cc1ccccc1NC(=O)COc1ccc(Br)cc1C	431*
CC(=O)N(c1ccc(C(C)C)cc1)C1C=CS(=O)(=O)C1 (stereo unspecified)	3
CCNC(=O)CC1C(=O)N(c2ccccc2)C(=O)N1CCc1ccc(OC)c(OC)c1 (stereo unspecified)	286
CCOC(=O)Cn1c(=N)n(Cc2ccccc2F)c2ccccc21	0
CCSCc1nnc(SCC(=O)Nc2cccc(SC)c2)n1C	425*
CN1/C(=N\O)c2cccc3cccc1c23	7
CSc1nnc(Cn2c(=O)sc3ccccc32)n1-c1ccccc1C	-75
CCOC(=O)c1oc2cccc(OC(C)=O)c2c1C	286
CN(CC(=O)N1CCN(c2ccc(F)cc2)CC1)S(=O)(=O)c1ccc(F)cc1	79*
O=C1NC(=O)C2(COC(c3ccccc3Cl)OC2)S1 (stereo unspecified)	0
COc1ccc(N2CCN(C(=O)CCCn3c(=O)[nH]c4cc(Cl)ccc4c3=O)CC2)cc1	-74
CCCCN(C)C1=CC2=CC(=C(C#N)C#N)CCC2CC1 (stereo unspecified)	245*[fluoresces]
CCOc1cccc(C(=O)NC(=S)NCc2cccnc2)c1	-7
COCCC(=O)N1CCCC(C(=O)c2ccc(Oc3ccccc3)cc2)C1 (stereo unspecified)	542*
Cc1ccc(S(=O)(=O)Nc2cc(Cl)c(O)cc2C)cc1	9
CC(C)(C)C1CCC(=NOC(=O)c2ccc(F)cc2)CC1 (stereo unspecified)	0
SMILES	Insulin prom act
CC1(C)CC(=O)C2=C(C1)OC(N)=C(C#N)C21CCC2(CC1)OCCO2	-79
CC1Cc2ccccc2N1C(=S)NC(=O)c1ccc(Cl)cc1Cl (stereo unspecified)	-9
CC(C)(C)c1nnc(NC(=O)Cc2ccc(Br)cc2)s1	-3
Cc1cc(C)c(NC(=O)CSc2nnc(-c3ccncc3)n2Cc2ccco2)c(Cl)c1	-3
Cn1cccc1C(=O)NC(=O)COC(=O)c1cc(S(=O)(=O)N2CCCCC2)ccc1Cl	-7
CN(C)c1ccc(C(=S)N2CCOCC2)cc1	150*
CCOc1ccccc1CN(Cc1ccco1)S(=O)(=O)c1ccc(-n2cnnn2)c(OC)c1	-9
CCOc1ccc(NC(=O)CCNS(=O)(=O)c2ccc3c(c2)c(=O)n(C)c(=O)n3C)cc1	-9
Cc1cc(C)c(S(=O)(=O)N2CCOC2CNC(=O)C(=O)NCCc2c[nH]c3ccccc23)c(C)c1 (stereo unspecified)	310*
Cc1ccc(NC(=O)c2ccc(CSc3ccccn3)cc2)cc1	0
CC(=O)c1ccc(NC(=O)NCc2ccc(F)cc2)cc1	326*
CCOC(=O)N1CCN(C(=O)/C=C/c2cccc([N+](=O)[O-])c2)CC1	0
CCCCOC(=O)c1ccc(NC(=S)NC(=O)c2c(Br)c(C)nn2C)cc1	9
NNC(=O)C1CC1c1ccc(Cl)cc1 (stereo unspecified)	7
Cc1nc(N2CCN(S(=O)(=O)c3ccccc3)CC2)c2cc(-c3ccccc3)sc2n1	81*
Cc1ccc(-c2nc(NCc3ccco3)n(S(C)(=O)=O)n2)cc1	-8
CC1CCCC(C)N1C(=O)CSc1nnc(-c2cccs2)o1 (stereo unspecified)	3
COCc1cc(C)nc(OCC(=O)N/N=C/c2ccc(C)o2)c1C#N	6
Cc1c(=O)n(OCc2cccc(F)c2)c2ccccc2[n+]1[O-]	132*
Cc1cc(C)n2nc(SCC(=O)N(C)c3ccccc3)nc2n1	192
COc1cccc(C2c3[nH]c4ccccc4c3CCN2C(=O)Cn2cncn2)c1OC (stereo unspecified)	-2
Cc1ccc(C(=O)Nc2ccc(OCc3ccccc3)cc2)cc1[N+](=O)[O-]	-6
CCN(CC)C(=O)CSc1nnc(COc2cccc(C)c2)n1C	-8
CCc1ccc(N2CC(C(=O)OC)CC2=O)cc1 (stereo unspecified)	-68
CCCc1nc2ccccc2n1CCc1ccccc1	0
CCN=C1SC(C(=O)Nc2cccc(Br)c2)CC(=O)N1CC (stereo unspecified)	0
CC(=O)OCCCN1c2ccccc2Nc2nnc(-c3ccccc3)cc21	3
